This is an account of results in ChEMBL document CHEMBL1667757, “Efficient and novel one-pot synthesis of antifungal active 1-substituted-8-aryl-3-alkyl/aryl-4H-pyrazolo[4,5-f][1,2,4]triazolo[4,3-b][1,2,4]triazepines using solid support” (2011).

Holding throughout (assay type): functional
Test [1] concerns Aspergillus niger. The test can be described thus: Antifungal activity against Aspergillus niger at 1000 ug after 24 hrs by paper disc technique. The conditions noted are these: for zone of inhibition at 1000 µg/disc: Aspergillus niger, 24 h, read-out: DIZ. A digest of the protocol: (§1)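 Paper disc diffusion on double-layer potato dextrose agar: 15 mL sterile base topped with 15 mL medium seeded at 40 °C with spores from ten-day cultures; streptomycin added to prevent bacterial growth. Compounds dissolved in DMF at 500 or 1000 µg/mL and applied to 6 mm filter paper discs on chilled seeded plates. Plates incubated at 28 ± 2 °C. Inhibition zone measured from disc centre at 24 h, percent inhibition calculated as (C − T)/C × 100. Fluconazole at same concentrations served as standard.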

Test [2] relates to Rhizopus. The test can be described thus: Antifungal activity against Rhizopus species at 1000 ug after 24 hrs by paper disc technique. The note with it: for zone of inhibition at 1000 µg/disc: Rhizopus, 24 h, read-out: DIZ. In a few lines:
as §1

For test [3], the system named is Aspergillus flavus. Kind of test: Antifungal activity against Aspergillus flavus at 1000 ug after 24 hrs by paper disc technique. The note with it: for zone of inhibition at 1000 µg/disc: Aspergillus flavus, 24 h, read-out: DIZ. In a few lines:
as §1

Test [4] concerns Aspergillus niger. The test can be described thus: Antifungal activity against Aspergillus niger at 500 ug after 24 hrs by paper disc technique. The note with it: for zone of inhibition at 500 µg/disc: Aspergillus niger, 24 h, read-out: DIZ. A digest of the protocol:
as §1

For test [5], the system named is Rhizopus. Kind of test: Antifungal activity against Rhizopus species at 500 ug after 24 hrs by paper disc technique. The note with it: for zone of inhibition at 500 µg/disc: Rhizopus, 24 h, read-out: DIZ. In a few lines:
as §1

Test [6] deals with Penicillium sp. Kind of test: Antifungal activity against Penicillium species at 1000 ug after 24 hrs by paper disc technique. The note with it: for zone of inhibition at 1000 µg/disc: Penicillium sp., 24 h, read-out: DIZ. In a few lines:
as §1

Test [7] relates to Aspergillus flavus. Kind of test: Antifungal activity against Aspergillus flavus at 500 ug after 24 hrs by paper disc technique. The note with it: for zone of inhibition at 500 µg/disc: Aspergillus flavus, 24 h, read-out: DIZ. A digest of the protocol:
as §1

The subject of test [8] is Penicillium sp. Kind of test: Antifungal activity against Penicillium species at 500 ug after 24 hrs by paper disc technique. The conditions noted are these: for zone of inhibition at 500 µg/disc: Penicillium sp., 24 h, read-out: DIZ. A digest of the protocol: as §1

`Brc1ccc(-c2nn(-c3ccccc3)c3c2C=Nc2nnc(-c4ccccc4)n2N3)cc1`: the values for the percent inhibition in the test with Aspergillus niger [1] and in the test with Penicillium sp. [6] were 21.33% and 13.33%, respectively. The zone of inhibition at 1000 µg/disc in the test on Aspergillus niger [1] was 12 mm; in the test on Rhizopus [2] it was 22 mm; with Aspergillus flavus [3] it was 6 mm; in the test on Penicillium sp. [6], 8 mm. The Activity with Rhizopus [2] is 38%; in the test with Aspergillus niger [4] it was 3.33%; with Rhizopus [5], 42.66%; in the test on Aspergillus flavus [7], 31.33%; in the test on Penicillium sp. [8], 8.33%. In the test on Aspergillus flavus [3], the percent growth inhibition amounted to 11.33%. Also, the zone of inhibition at 500 µg/disc amounted to 2 mm in the test with Aspergillus niger [4], 26 mm in the test on Rhizopus [5], 18 mm with Aspergillus flavus [7] and 5 mm with Penicillium sp. [8].

Take `Brc1ccc(-c2nn(-c3ccccc3)c3c2C=Nc2nnc(Cc4ccccc4)n2N3)cc1`: the percent inhibition in the test on Aspergillus niger [1] worked out at 23.33%. Moreover, the zone of inhibition at 1000 µg/disc came out at 14 mm in the test with Aspergillus niger [1], 24 mm in the test with Rhizopus [2] and 8 mm with Aspergillus flavus [3]. The Activity with Rhizopus [2] is listed as 40%; in the test with Aspergillus niger [4], 3.33%; with Rhizopus [5], 46.66%; in the test on Aspergillus flavus [7] it was 33.33%; in the test with Penicillium sp. [8], 8.33%. The same compound displayed a percent growth inhibition with Aspergillus flavus [3] of 13.33%. Also, the zone of inhibition at 500 µg/disc in the test with Aspergillus niger [4] worked out at 2 mm; in the test with Rhizopus [5] it was 28 mm; in the test with Aspergillus flavus [7], 20 mm; with Penicillium sp. [8], 5 mm.

Turning to `Cc1n[nH]c2c1C=Nc1nnc(-c3ccc(Cl)cc3)n1N2`, the percent inhibition came out at 53.33% in the test on Aspergillus niger [1] and 15% in the test with Penicillium sp. [6]. The zone of inhibition at 1000 µg/disc is 32 mm in the test with Aspergillus niger [1], 40 mm in the test on Rhizopus [2], 24 mm in the test on Aspergillus flavus [3] and 9 mm in the test with Penicillium sp. [6]. The Activity is 60.66% in the test with Rhizopus [2]; 38.33% in the test with Aspergillus niger [4]; 51.66% in the test with Rhizopus [5]; 36.66% in the test on Aspergillus flavus [7]; 13.33% in the test on Penicillium sp. [8]. The same compound gave a percent growth inhibition with Aspergillus flavus [3] of 40%. In addition, the zone of inhibition at 500 µg/disc with Aspergillus niger [4] is 23 mm; with Rhizopus [5], 31 mm; in the test on Aspergillus flavus [7], 22 mm; with Penicillium sp. [8], 8 mm.

As to `Clc1ccc(-c2nnc3n2Nc2c(c(-c4ccc(Br)cc4)nn2-c2ccccc2)C=N3)cc1`, the percent inhibition turned out to be 35.36% in the test on Aspergillus niger [1] and 13.33% in the test on Penicillium sp. [6]. Also, the zone of inhibition at 1000 µg/disc with Aspergillus niger [1] is 21 mm; in the test on Rhizopus [2], 32 mm; with Aspergillus flavus [3], 24 mm; in the test on Penicillium sp. [6] it was 8 mm. In addition, the Activity in the test with Rhizopus [2] is on record as 53.33%; in the test on Aspergillus niger [4], 53.33%; in the test with Rhizopus [5], 60.66%; in the test with Aspergillus flavus [7] it was 36.66%; in the test on Penicillium sp. [8], 15%. Moreover, in the test on Aspergillus flavus [3], the percent growth inhibition is on record as 40%. For the same compound, the zone of inhibition at 500 µg/disc in the test on Aspergillus niger [4] is 32 mm; with Rhizopus [5], 40 mm; in the test with Aspergillus flavus [7] it was 22 mm; with Penicillium sp. [8], 9 mm.

For `O=[N+]([O-])c1ccc(-c2nn(-c3ccccc3)c3c2C=Nc2nnc(-c4ccccc4)n2N3)cc1`, the percent inhibition is reported as 33.33% in the test with Aspergillus niger [1] and 15% in the test with Penicillium sp. [6]. The zone of inhibition at 1000 µg/disc with Aspergillus niger [1] amounted to 20 mm; with Rhizopus [2] it was 36 mm; in the test with Aspergillus flavus [3], 22 mm; with Penicillium sp. [6] it was 9 mm. Besides, the Activity was determined as 66.66% with Rhizopus [2]; 51.66% in the test with Aspergillus niger [4]; 65% in the test on Rhizopus [5]; 40% in the test on Aspergillus flavus [7]; 12.98% in the test with Penicillium sp. [8]. In the test with Aspergillus flavus [3], this compound registered a percent growth inhibition of 36.66%. Moreover, the zone of inhibition at 500 µg/disc in the test on Aspergillus niger [4] was 31 mm; in the test on Rhizopus [5] it was 39 mm; in the test with Aspergillus flavus [7] it was 24 mm; in the test on Penicillium sp. [8], 7 mm.

Regarding `O=[N+]([O-])c1ccc(-c2nnc3n2Nc2c(c(-c4ccc(Br)cc4)nn2-c2ccccc2)C=N3)cc1`, the percent inhibition worked out at 3.33% in the test with Aspergillus niger [1] and 8.33% in the test with Penicillium sp. [6]. Moreover, the zone of inhibition at 1000 µg/disc with Aspergillus niger [1] was determined as 2 mm; with Rhizopus [2] it was 21 mm; in the test on Aspergillus flavus [3], 8 mm; in the test with Penicillium sp. [6], 5 mm. For the same compound, the Activity in the test on Rhizopus [2] is listed as 35.36%; with Aspergillus niger [4] it was 23.33%; in the test with Rhizopus [5], 40%; in the test on Aspergillus flavus [7] it was 31.33%; in the test with Penicillium sp. [8] it was 3.33%. In the test with Aspergillus flavus [3], this compound showed a percent growth inhibition of 13.33%. Also, the zone of inhibition at 500 µg/disc in the test on Aspergillus niger [4] came out at 14 mm; with Rhizopus [5] it was 24 mm; in the test on Aspergillus flavus [7], 18 mm; in the test with Penicillium sp. [8], 2 mm.

For the compound `O=[N+]([O-])c1ccc(-c2nn(-c3ccccc3)c3c2C=Nc2nnc(Cc4ccccc4)n2N3)cc1`, the percent inhibition in the test with Aspergillus niger [1] is listed as 23.33%. The zone of inhibition at 1000 µg/disc is 14 mm in the test on Aspergillus niger [1], 24 mm with Rhizopus [2] and 8 mm with Aspergillus flavus [3]. Besides, the Activity is 40% in the test with Rhizopus [2], 3.33% with Aspergillus niger [4], 46.66% in the test on Rhizopus [5] and 33.33% in the test on Aspergillus flavus [7]. This compound also returned a percent growth inhibition with Aspergillus flavus [3] of 13.33%. In addition, the zone of inhibition at 500 µg/disc in the test on Aspergillus niger [4] came to 2 mm; with Rhizopus [5] it was 28 mm; in the test with Aspergillus flavus [7] it was 20 mm.

Consider `Cc1n[nH]c2c1C=Nc1nnc(-c3ccccc3)n1N2`, for which the results for the percent inhibition in the test with Aspergillus niger [1] and in the test on Penicillium sp. [6] were 53.33% and 13.33%, respectively. In addition, the zone of inhibition at 1000 µg/disc was determined as 32 mm in the test with Aspergillus niger [1], 40 mm in the test on Rhizopus [2], 24 mm in the test with Aspergillus flavus [3] and 8 mm with Penicillium sp. [6]. Also, the Activity in the test on Rhizopus [2] was found to be 60.66%; in the test on Aspergillus niger [4], 36.66%; with Rhizopus [5], 53.33%; with Aspergillus flavus [7], 33.33%; in the test on Penicillium sp. [8] it was 10%. Further, in the test on Aspergillus flavus [3], the percent growth inhibition was determined as 40%. Besides, the zone of inhibition at 500 µg/disc with Aspergillus niger [4] was 22 mm; in the test with Rhizopus [5] it was 32 mm; with Aspergillus flavus [7], 20 mm; with Penicillium sp. [8], 6 mm.

As for `C1=Nc2nnc(-c3ccccc3)n2Nc2c1c(-c1ccccc1)nn2-c1ccccc1`, the percent inhibition is listed as 51.66% in the test with Aspergillus niger [1] and 3.33% in the test with Penicillium sp. [6]. In addition, the zone of inhibition at 1000 µg/disc is 31 mm with Aspergillus niger [1], 39 mm in the test on Rhizopus [2], 21 mm in the test with Aspergillus flavus [3] and 2 mm with Penicillium sp. [6]. The Activity is listed as 65% in the test with Rhizopus [2]; 33.33% in the test with Aspergillus niger [4]; 66.66% in the test with Rhizopus [5]; 35.36% in the test with Aspergillus flavus [7]; 8.33% in the test on Penicillium sp. [8]. The same compound yielded a percent growth inhibition in the test on Aspergillus flavus [3] of 35.36%. For the same compound, the zone of inhibition at 500 µg/disc in the test with Aspergillus niger [4] is 20 mm; in the test with Rhizopus [5], 36 mm; in the test on Aspergillus flavus [7] it was 21 mm; with Penicillium sp. [8], 5 mm.

In the test with Aspergillus niger [1], `O=[N+]([O-])c1ccc(-c2nn(-c3ccccc3)c3c2C=Nc2nnc(-c4ccc([N+](=O)[O-])cc4)n2N3)cc1` came in with a percent inhibition of 25%. The zone of inhibition at 1000 µg/disc amounted to 15 mm in the test with Aspergillus niger [1], 23 mm with Rhizopus [2] and 9 mm in the test with Aspergillus flavus [3]. Also, the Activity turned out to be 38.33% with Rhizopus [2], 13.33% in the test with Aspergillus niger [4], 30% in the test on Rhizopus [5] and 5% with Aspergillus flavus [7]. In the test on Aspergillus flavus [3], the percent growth inhibition came out at 15%. For the same compound, the figures for the zone of inhibition at 500 µg/disc in the test on Aspergillus niger [4], in the test on Rhizopus [5] and with Aspergillus flavus [7] were 8 mm, 18 mm and 3 mm, respectively.

As for `OC(Cn1cncn1)(Cn1cncn1)c1ccc(F)cc1F` [FLUCONAZOLE], the percent inhibition is recorded as 80% in the test with Aspergillus niger [1] and 90% in the test on Penicillium sp. [6]. Further, the zone of inhibition at 1000 µg/disc came to 48 mm in the test with Aspergillus niger [1], 42 mm in the test on Rhizopus [2], 42 mm in the test on Aspergillus flavus [3] and 54 mm in the test with Penicillium sp. [6]. Moreover, the Activity in the test on Rhizopus [2] was 70%; in the test on Aspergillus niger [4] it was 70%; in the test with Rhizopus [5] it was 63.33%; in the test with Aspergillus flavus [7], 58.33%; in the test on Penicillium sp. [8], 86.66%. The compound also had a percent growth inhibition in the test with Aspergillus flavus [3] of 70%. Besides, the zone of inhibition at 500 µg/disc with Aspergillus niger [4] is 42 mm; in the test with Rhizopus [5], 38 mm; with Aspergillus flavus [7] it was 35 mm; in the test with Penicillium sp. [8], 52 mm.
